Assay outcomes: PubChem BioAssay, Broad Institute
An excerpt weighted towards active compounds, which were near 3% of everything screened.
PGC1a acetyl inh: lowers PGC1a acetylation signal in U2OS cells; AlphaScreen anti-acetyl-lysine; with virally co-expressed GCN5 acetyltransferase; inhibition, % at 15.6 µM; 350,000 compounds, 0.17% hits;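 active means every replicate shows inhibition of at least 40%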
SIRT5 block: blocks human SIRT5 desuccinylation of peptide; inhibition, % at 15 µM; 330,000 compounds, 1.1% hits; Purified SirT5, succinyl-peptide AMC, trypsin-coupled fluorescence; in the data active means inhibition above about 15%
Target sequence (Q9NXA8 whole entry, looked up): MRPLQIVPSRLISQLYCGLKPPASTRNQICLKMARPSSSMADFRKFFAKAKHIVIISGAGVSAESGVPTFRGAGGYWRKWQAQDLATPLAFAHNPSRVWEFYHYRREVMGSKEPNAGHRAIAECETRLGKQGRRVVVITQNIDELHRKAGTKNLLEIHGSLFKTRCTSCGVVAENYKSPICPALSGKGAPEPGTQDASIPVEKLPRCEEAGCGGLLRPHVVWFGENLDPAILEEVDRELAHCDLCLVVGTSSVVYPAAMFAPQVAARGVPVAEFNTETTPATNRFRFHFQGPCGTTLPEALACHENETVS
Ecoli rRNA inh: inhibits bacterial ribosomal RNA function over humanized ribosomes; GFP signal change (wild-type ribosome), % (concentration not given with the values); E. coli WT GFP vs humanized-ribosome RFP mutants, fluorescence, 24 h; stronger effect = lower value; DMSO median 0, no signal -100; 350,000 compounds, 1.6% hits;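 active means significant combined selectivity score with lowered wild-type GFP, culture density cut under 30%, mutant RFP and density less affected; inactive means any of these conditions unmet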
Statin myotox sup: suppression of simvastatin myotoxicity | C2C12 myotubes + simvastatin, ATP luminescence, 48 h; scaled: DMSO 0, geranylgeraniol control 100 | AID 602340 | rescue of ATP level, % at 7.49 µM | 330,000 compounds, 0.78% hits;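 active means mean ATP rescue above about 67%, or every replicate alone reaching that limit, limit read from the data, passing the limit was not always enough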;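 further: myotubes were challenged with 10 µM simvastatin during compound exposure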
Cneo AK release: causes C. neoformans cell lysis. adenylate kinase release luminescence, 4 h; normalised: neutral wells 0, clomiphene wells 100. lysis activity, % at 15 µM. 360,000 compounds, 0.2% hits. AID 651654;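 active means mean lysis activity across replicates of at least 80%, whatever share of replicates individually reach that level; inactive means mean lysis activity below 80%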
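Assay system: C. neoformans cells. Amount: yeast cell density of 5 × 10^6 cells/mL. Technique: AK luminescence. Buffer or medium: YPD. Times: static 4 h at 37 °C with compound, 1 h detection. Dosing: single-point compound dose. Read-out: lysis from increased AK signal.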
S100A4 MyoIIA: inhibitors of human S100A4 binding to myosin IIA peptide; S100A4/TAMRA-MyoIIA peptide fluorescence polarization; inhibition, % at 10.7 µM; 360,000 compounds, 0.14% hits; AID 652163;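 active means mean inhibition of at least 70% across replicates, with every replicate also reaching that level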
Target sequence (P26447 whole entry, looked up): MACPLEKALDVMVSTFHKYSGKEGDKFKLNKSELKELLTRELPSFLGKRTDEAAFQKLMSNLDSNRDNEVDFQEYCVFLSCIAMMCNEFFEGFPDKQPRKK
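Compound dosing: one dose per compound; test system: human S100A4 monomer with TAMRA-labelled myosin IIA peptide; probe or stimulus: TAMRA-labelled myosin IIA heavy-chain peptide probe, 5 nM; medium: HEPES buffer with Ca2+, pH 7.2; schedule: 5 min incubation before reading; benchmarks: neutral control DMSO, positive control TFP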
A number is an active result; ! = not active in a repeat.

For COC(=O)c1ccc(C)c(NS(=O)(=O)c2ccc(OC)cc2)c1 the results were PGC1a acetyl inh inactive, SIRT5 block inactive, Ecoli rRNA inh inactive, Statin myotox sup inactive, Cneo AK release inactive and S100A4 MyoIIA inactive.
For COc1ccc(NC(=O)Nc2ccc3c(c2)C(=O)N([C@H](C)CO)C[C@@H](C)[C@@H](CN(C)CC2CCCCC2)OCCCC[C@@H](C)O3)cc1 the results were PGC1a acetyl inh inactive, SIRT5 block inactive, Ecoli rRNA inh inactive, Statin myotox sup inactive, Cneo AK release inactive and S100A4 MyoIIA inactive.
Screening CCn1c(SCc2ccc(Cl)cc2)nc2nc3c(cc2c1=O)CCCC3 returned SIRT5 block inactive, Ecoli rRNA inh -22, Cneo AK release inactive and S100A4 MyoIIA inactive.
`Cc1csc(CNc2ncnc3ccc(-c4cccc(Cl)c4)cc23)c1` gave SIRT5 block 34.3, Ecoli rRNA inh inactive, Statin myotox sup inactive, Cneo AK release inactive and S100A4 MyoIIA inactive.
`COc1ccc(S(=O)(=O)N[C@@H]2C=C[C@@H](CC(=O)NCCc3ccncc3)O[C@@H]2CO)cc1` gave PGC1a acetyl inh inactive, SIRT5 block inactive, Ecoli rRNA inh inactive, Statin myotox sup inactive, Cneo AK release inactive and S100A4 MyoIIA inactive.
Screening CC(NC(=O)Nc1ccccc1O)(C(F)(F)F)C(F)(F)F returned PGC1a acetyl inh inactive, Statin myotox sup 90.9 and Cneo AK release inactive.
Screening COc1ccc(Cl)cc1NS(=O)(=O)c1c(C)[nH]c(=O)[nH]c1=O returned PGC1a acetyl inh inactive, SIRT5 block inactive, Ecoli rRNA inh inactive, Statin myotox sup 86.9, Cneo AK release inactive and S100A4 MyoIIA inactive.
`O=S(=O)(c1ccc(Cl)c(NC(=S)Nc2ccccc2N2CCOCC2)c1)N1CCOCC1` gave SIRT5 block inactive, Ecoli rRNA inh inactive and S100A4 MyoIIA inactive.
Screening C[C@H](CO)N1C[C@H](C)[C@@H](CN(C)CC2CCCCC2)OCCCC[C@H](C)Oc2ccc(NC(=O)Nc3ccc4c(c3)OCO4)cc2C1=O returned PGC1a acetyl inh inactive, SIRT5 block inactive, Ecoli rRNA inh inactive, Statin myotox sup 70, Cneo AK release inactive and S100A4 MyoIIA inactive.
For CCC(=O)Nc1ccc2c(c1)C(=O)N(C)[C@@H]1CC[C@@H](CC(=O)NCCc3ccccc3)O[C@@H]1CO2 the results were PGC1a acetyl inh inactive, SIRT5 block inactive, Ecoli rRNA inh inactive, Statin myotox sup inactive, Cneo AK release inactive and S100A4 MyoIIA inactive.
Screening CCOC(=O)c1csc(-c2sccc2Br)n1 returned SIRT5 block inactive, Ecoli rRNA inh -27 and S100A4 MyoIIA inactive.
`O=C(CSc1nnc(-c2ccncc2)n1Cc1ccco1)c1ccc(Cl)cc1` gave SIRT5 block inactive, Ecoli rRNA inh -19.9, Statin myotox sup inactive, Cneo AK release inactive and S100A4 MyoIIA inactive.
For O=C(C1CC1)N1CCCCN2[C@H](CO)[C@@H](c3ccc(C#CC4CC4)cc3)[C@@H]2C1 the results were PGC1a acetyl inh inactive, SIRT5 block inactive, Cneo AK release inactive and S100A4 MyoIIA inactive.
For CCOc1ccc(NCC(=O)Nc2ccc(Cl)cc2C)cc1 the results were PGC1a acetyl inh inactive, Statin myotox sup inactive and Cneo AK release inactive.
Screening CCC(=O)N[C@H]1CC[C@H](CCNC(=O)Nc2ccc(C(F)(F)F)cc2)O[C@@H]1CO returned SIRT5 block inactive, Ecoli rRNA inh inactive, Statin myotox sup inactive, Cneo AK release inactive and S100A4 MyoIIA inactive.
`COC(=O)c1sc(-c2ccc(Cl)cc2)cc1NC(=O)c1ccccc1C(=O)O` gave PGC1a acetyl inh inactive, SIRT5 block inactive and S100A4 MyoIIA inactive.
`CC(C)OP(=O)(c1ccc(N(C)C)cc1)C(Nc1ccccc1)c1ccccc1` (centres undefined) gave PGC1a acetyl inh inactive, SIRT5 block inactive, Ecoli rRNA inh -27, Statin myotox sup inactive and S100A4 MyoIIA inactive.
Screening C[C@@H]1CN([C@@H](C)CO)C(=O)Cc2cc(NS(=O)(=O)c3ccc(F)cc3)ccc2O[C@@H]1CN(C)S(=O)(=O)c1cn(C)cn1 returned PGC1a acetyl inh inactive, SIRT5 block inactive, Ecoli rRNA inh inactive, Statin myotox sup inactive, Cneo AK release inactive and S100A4 MyoIIA inactive.
O=C(O)c1ccc(CSc2nnc(-c3ccco3)n2-c2ccccc2)cc1 was read as PGC1a acetyl inh inactive, SIRT5 block inactive, Ecoli rRNA inh -34 and S100A4 MyoIIA inactive.
For Brc1ccc(/C=N/n2cnnc2)s1 the results were PGC1a acetyl inh inactive, SIRT5 block inactive, Ecoli rRNA inh -51, Statin myotox sup inactive and S100A4 MyoIIA inactive.
For C/C=C/c1ccc2c(c1)O[C@@H](CN(C)CC1CCCC1)[C@H](C)CN([C@@H](C)CO)S2(=O)=O the results were PGC1a acetyl inh inactive, SIRT5 block 18, Ecoli rRNA inh inactive, Statin myotox sup inactive, Cneo AK release inactive and S100A4 MyoIIA inactive.
Screening CCCC(O)C#Cc1cnc2c(c1)C(=O)N([C@H](C)CO)C[C@H](C)[C@H](CN(C)Cc1cccc(C)c1)O2 (some centres undefined) returned PGC1a acetyl inh inactive, SIRT5 block inactive, Ecoli rRNA inh inactive, Statin myotox sup inactive, Cneo AK release inactive and S100A4 MyoIIA inactive.
For C[C@H](CO)N1C[C@H](C)[C@@H](CN(C)S(C)(=O)=O)Oc2ccc(NC(=O)CCN3CCOCC3)cc2C1=O the results were PGC1a acetyl inh inactive, SIRT5 block 23!, Ecoli rRNA inh inactive, Statin myotox sup inactive, Cneo AK release inactive and S100A4 MyoIIA inactive.
COc1ccccc1-c1ccc2c(c1)O[C@H](CN(C)Cc1ccc3c(c1)OCO3)[C@H](C)CN([C@H](C)CO)S2(=O)=O was read as PGC1a acetyl inh inactive, SIRT5 block 21.6, Ecoli rRNA inh inactive, Statin myotox sup inactive, Cneo AK release inactive and S100A4 MyoIIA inactive.
CCN(CC)S(=O)(=O)c1cc(NC(=O)Cn2ncc(Cl)c(Cl)c2=O)ccc1C was read as PGC1a acetyl inh inactive, SIRT5 block inactive, Ecoli rRNA inh -26 and S100A4 MyoIIA inactive.
Screening COc1ccccc1N(C(=O)c1snc(C(N)=O)c1N)C(C(=O)NCc1ccccc1)c1ccc(O)cc1 (centres undefined) returned Ecoli rRNA inh inactive, Statin myotox sup inactive, Cneo AK release inactive and S100A4 MyoIIA inactive.
